Screening results as filed in PubChem.
An excerpt weighted towards active compounds, which were near 0.79% of everything screened.
hIAP activ: human IAP activation | P09923 | purified human IAP, CDP-Star luminescence, 30 min; active compounds read high; 1 = vehicle-only enzyme, 0 = enzyme-free background | activation factor at 10 µM | hit rate 0.16% among 330,000 | AID 2524;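 active = activation factor of the enzyme at least 2-fold when tested at 20 µM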
Target sequence (P09923 whole entry, looked up): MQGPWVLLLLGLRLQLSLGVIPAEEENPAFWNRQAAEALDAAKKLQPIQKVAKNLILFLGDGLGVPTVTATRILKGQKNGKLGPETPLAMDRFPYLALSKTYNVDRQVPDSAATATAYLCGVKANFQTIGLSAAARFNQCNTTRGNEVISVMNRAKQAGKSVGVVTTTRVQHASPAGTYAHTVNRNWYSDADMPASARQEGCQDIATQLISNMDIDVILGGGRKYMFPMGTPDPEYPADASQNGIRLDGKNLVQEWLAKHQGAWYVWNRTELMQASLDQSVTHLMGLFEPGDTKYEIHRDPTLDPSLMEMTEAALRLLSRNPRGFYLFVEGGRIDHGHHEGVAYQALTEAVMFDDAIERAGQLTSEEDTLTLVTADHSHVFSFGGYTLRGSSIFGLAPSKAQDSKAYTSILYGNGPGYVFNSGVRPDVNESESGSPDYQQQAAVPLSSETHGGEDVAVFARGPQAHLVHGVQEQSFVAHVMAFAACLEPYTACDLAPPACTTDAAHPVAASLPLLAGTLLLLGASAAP
bIAP inh: intestinal alkaline phosphatase (bovine) inhibition; purified bovine IAP, CDP-star luminescence, 30 min; inhibition, % at 20 µM; 190,000 tested, under 10 active; AID 1019;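 active = over 50% inhibition of intestinal alkaline phosphatase at 20 µM in the single-dose screen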
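Assay system: bovine IAP enzyme; medium: DEA buffer 100 mM, pH 9.8, with MgCl2 1.0 mM, ZnCl2 0.02 mM; doses: 20 µM single dose; incubation: enzyme reaction for 30 min at room temperature; detection: CDP-star luminescence signal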
hIAP block: blocks human intestinal alkaline phosphatase. hit rate 0.12% among 330,000. AID 2544. purified IAP, CDP-Star luminescence, 30 min. inhibition, % at 10 µM;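 active = inhibition reaching a set limit with compound at 10 µM in the primary screen, cut at about 35% in these data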
mIAP inh: mouse IAP inhibition; purified mouse IAP, CDP-Star luminescence, 30 min; inhibition, % at 10 µM; hit rate 0.2% among 330,000;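 active = inhibition of at least 40% at 10 µM in the primary screen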
bIAP act: intestinal alkaline phosphatase (bovine) activation | purified bovine IAP, CDP-star luminescence, 30 min; active compounds read high; fold of DMSO-control signal, blank-subtracted | activation factor at 20 µM | hit rate 0.17% among 200,000 | AID 1016;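 active = activation factor of 2 or more at 20 µM, a signal rise over negative controls twice the positive control's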
mIAP act: mouse IAP activation | muIAP, CDP-Star luminescence, 30 min; active compounds read high; 1 = vehicle-only enzyme signal, 0 = enzyme-free wells | hit rate 0.24% among 330,000 | activation factor at 10 µM;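 active = activation factor of at least 2 at 20 µM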
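Assay system: mouse IAP enzyme; Reagent: CDP-Star chemiluminescent phosphatase substrate; Compound: DMSO-dissolved test compounds; Incubation: 30 min, room temperature; Technique: luminescence from enzymatic CDP-Star hydrolysis; Controls: DMSO-only wells and no-enzyme negative control.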
Each line names hits and unclear results; the compound was inactive in the other large screens.

O=C(Nc1cccc(Cl)c1)NC1CC2CCC(C1)N2Cc1ccco1 (stereo not given)	none
CC(O)CNc1nc2ccccc2n1-c1ncnc2sc3c(c12)CCC3 (stereo not given)	bIAP act 2.1
COc1ccc(CN2C(=O)N(c3ccccc3)C(=O)C2CC(=O)Nc2ccccc2)cc1OC (stereo not given)	none
OC12CC3C[C@H](C1)C(N1CCOCC1)[C@@H](C3)C2 (stereo not given in full)	none (no result: bIAP inh, bIAP act)
COc1ccc(C(C(=O)NC2CCCC2)N(Cc2ccc(C)cc2)C(=O)c2ccn[nH]2)cc1OC (stereo not given)	bIAP act 2.7
O=C(O)CCCCCn1c(O)c(C=C2N=c3ccccc3=N2)sc1=S	mIAP inh 40
O=C(COc1ccc([N+](=O)[O-])cc1)NNC(=O)Nc1ccccc1F	mIAP inh 44 (no result: bIAP inh, bIAP act)
CCC(=O)Nc1cccc(-c2nnc(-c3cccc(NC(=O)CC)c3)o2)c1	mIAP inh 43.9
COc1ccc(C)cc1NCc1ccc(OC)c(C)c1OC	none (no result: bIAP inh, bIAP act)
COc1ccc(NC2CCCN(C(=O)CN3C(=O)c4ccccc4C3=O)C2)cc1OC (stereo not given)	none (no result: bIAP inh, bIAP act)
Cc1ccccc1-n1nc2c(c1NC(=O)c1ccc(S(=O)(=O)N(C)C)cc1)CSC2	mIAP inh 46
Cc1nnc(NC(=O)c2ccc(S(=O)(=O)N3CCOCC3)cc2)s1	none (no result: bIAP inh, bIAP act)
CC(NC(=O)C(=O)N1CCOCC1)C(c1cccs1)N1CCN(c2ccccc2)CC1 (stereo not given)	none (no result: bIAP inh, bIAP act)
O=C(CC1NCCNC1=O)NC1Cc2ccccc2C1 (stereo not given)	none (no result: bIAP inh, bIAP act)
CN1CCC(=NNC(=O)C(=O)NC(C)(C)C)CC1	bIAP act 3.8
Cc1onc(-c2ccccc2)c1C(=O)Nc1ccc(OC(C)C)cc1	none
O=C(CSC(=S)N1CCN(c2ccccc2)CC1)Nc1nc(-c2ccccc2)c(-c2ccccc2)o1	bIAP act 2.2
Cc1ccc(C)c(S(=O)(=O)N2CCCOC2CNC(=O)C(=O)NCCc2ccco2)c1 (stereo not given)	none (no result: bIAP inh, bIAP act)
Cc1nnsc1C(=O)N/N=C/c1ccccc1	bIAP act 5.5
O=C1C2C3C=CC(C3)C2C(=O)N1c1cccc(-c2nc3ccccc3o2)c1 (stereo not given)	bIAP act 3.9
Cc1c(C(=O)NCCCn2ccnc2)oc2ccccc12	none
Cc1ccc(S(=O)(=O)N(C)C)cc1NC(=O)Nc1ccccc1F	none (no result: bIAP inh, bIAP act)
COc1ccc(CCNC(=O)c2ccc(N3CCCCS3(=O)=O)cc2)cc1OC	none (no result: bIAP inh, bIAP act)
O=C(NCCN1CCOCC1)C(=O)c1c[nH]c2ccccc12	none (no result: bIAP inh, bIAP act)
Nc1nc(-c2ccco2)cs1	none
CCCCC(=O)Nc1ccc(N2CCN(c3ccc(F)cc3)CC2)cc1	none (no result: bIAP inh, bIAP act)
COc1ccccc1C(CNC(=O)CCNC(=O)c1ccccc1Cl)N1CCCC1 (stereo not given)	none (no result: bIAP inh, bIAP act)
COc1ccc(S(=O)(=O)N2CCCCCC2)cc1C(=O)NCc1cccs1	none (no result: bIAP inh, bIAP act)
COc1ccc(NC(=O)c2cccc(S(=O)(=O)NCc3ccccc3)c2)cc1S(N)(=O)=O	none (no result: bIAP inh, bIAP act)
COc1cccc(NC2=NC3(CCCCC3)N=C(N)N2)c1	bIAP act 4.3
Cc1ccc(S(=O)(=O)Nc2cccc(/C=C/C(=O)O)c2)cc1	none
N#Cc1c(SCC(=O)Nc2ccc(C(F)(F)F)cc2)sc2c(O)cc(=O)[nH]c12	none (no result: bIAP inh, bIAP act)
CCc1ccc(C(N)=S)cc1	none
O=C(COc1cccnc1[N+](=O)[O-])Nc1ccc(Cl)c(S(=O)(=O)N2CCOCC2)c1	none (no result: bIAP inh, bIAP act)
Cc1ccc2nc(SCC(=O)NCCCN3CCCC3=O)[nH]c2c1	none (no result: bIAP inh, bIAP act)
c1ccc2c3c([nH]c2c1)C(C1CCCCC1)N(Cc1ncc[nH]1)CC3 (stereo not given)	bIAP act 2.1
CCc1ccc(-c2nc(CN3CCC(C(=O)NCc4ccccc4OC)CC3)c(C)o2)cc1	bIAP act 2.6
COc1ccccc1[C@H]1C(c2cccc(C)c2)=NN(c2ccccc2)[C@@H]1CO	none (no result: hIAP activ, bIAP inh, hIAP block, bIAP act)
C/C=C(\C)C(=O)NCCN1C2=NC[C@@H](Cc3ccccc3)N2C[C@@H]1Cc1ccc(OC)cc1	none (no result: bIAP inh, bIAP act)
CCOC(=O)CN1NC2(CCCCC2)NC1=S	mIAP inh 50.7
C=CCSC1=N/C(=C\c2sccc2C)C(=O)S1	none
CC(=O)N(C)c1ccc(NC(=O)C(Sc2ccccc2)c2ccccc2)cc1 (stereo not given)	bIAP act 2.2
Nc1ccc2nc(CCCCCCCCc3nc4ccc(N)cc4[nH]3)[nH]c2c1	bIAP act 2
O=C(NC(=S)Nc1ccccc1N1CCOCC1)c1ccc(-c2cc(Cl)ccc2Cl)o1	bIAP act 3.9
COc1ccc(S(=O)(=O)N(C)C[C@H]2Oc3ccc(NC(=O)Nc4ccc5c(c4)OCO5)cc3CC(=O)N([C@@H](C)CO)C[C@@H]2C)cc1	none (no result: bIAP inh, bIAP act)
Cc1cccc(NC(=O)Nc2ccc3c(c2)CCC3)c1	mIAP act 2.9 (no result: bIAP inh, bIAP act)
Cc1cc(OCC(=O)Nc2cccc(S(=O)(=O)N3CCCCC3)c2)ccc1Cl	mIAP act 3.07 (no result: bIAP inh, bIAP act)
CCC(=O)c1ccc(OCC(=O)OCC(=O)N2c3ccccc3NC(=O)C2(C)C)cc1	none (no result: bIAP inh, bIAP act)
CCOC(=O)c1sc(NC(=O)Nc2ccccc2Cl)cc1C	mIAP act 3.21
O=C(Nc1ccc(F)cc1)Nc1csc2ccccc12	mIAP act 2.3 (no result: bIAP inh, bIAP act)
COc1ccc(NC(=O)C2CCC(CNc3c(N4CCC(C)CC4)c(=O)c3=O)CC2)cc1OC (stereo not given)	bIAP act 3.1
C[C@H](CO)N1C[C@H](C)[C@@H](CN(C)C(=O)Nc2ccc(C(F)(F)F)cc2)Oc2ccc(NC(=O)Nc3ccc4c(c3)OCO4)cc2C1=O	mIAP act 2.4 (no result: bIAP inh, bIAP act)
Cc1ccc(OCC(=O)NCc2n[nH]c(=O)c3ccccc23)cc1	none (no result: bIAP inh, bIAP act)
Cc1ccc(CN2CCC(CNC(=O)Nc3ccccc3F)CC2)cc1	none (no result: bIAP inh, bIAP act)
Cc1ccc(CS(=O)Cc2ccc(C(=O)NCc3ccccc3Br)o2)cc1 (stereo not given)	none (no result: bIAP inh, bIAP act)
CC(=O)NNC(=S)NC(=O)C(c1ccccc1)c1ccccc1	bIAP act 2.7
C[C@H](CO)N1C[C@H](C)[C@H](CN(C)S(=O)(=O)c2ccccc2)Oc2ccc(NC(=O)NC3CCCCC3)cc2CC1=O	mIAP act 2.7 (no result: bIAP inh, bIAP act)
CC(C)COc1ccc(CNC(=S)NCc2ccccc2)cc1	mIAP act 3.7
COc1ccc(/C=C/c2nc(-c3ccccc3O)n[nH]2)cc1OC	none
COc1ccc(C(C(=O)NC2CCCC2)N(Cc2cccs2)C(=O)c2ccn[nH]2)cc1OC (stereo not given)	bIAP act 2.3
O=C(Nc1nc(-c2ccccc2)cs1)NC1CCCCC1	mIAP act 2.6
Cc1ccc(NC(=O)CSCC(=O)NCc2cccc(C(F)(F)F)c2)cc1	none (no result: bIAP inh, bIAP act)
N#Cc1sc2nc(-c3ccccc3)cc(-c3ccco3)c2c1N	mIAP inh 48
Cc1cc(C(=O)N[C@H](c2ccccc2)[C@@]2(C)C[C@@H]2[C@@H](C)C(=O)Nc2ccc3ccccc3c2)n(C)n1	mIAP act 2.1
O=C(CNc1ccc(F)cc1Cl)Nc1cccc(S(=O)(=O)N2CCCCC2)c1	none (no result: bIAP inh, bIAP act)
O=C(N/N=C/C=C/c1ccccc1)c1n[nH]c2c1CCC2	hIAP activ 2.1
COc1cccc(C(=O)Nc2cccc3ccccc23)c1	none (no result: bIAP inh, bIAP act)
